Measured values taken from the RNAGym collection of RNA variant scans (doi:10.1126/science.aae0568).
Fewer inactive variants are shown than the library holds.

B1: tRNA (parent)
chain: GUUCCGUUGGCGUAAUGGUAACGCGUCUCCCUCCUAAGGAGAAGACUGCGGGUUCGAGUCCCGUACGGAACG

Variants of: B1
Assay: yeast fitness relative to wild type (ratio to wild type); higher = fitter; tRNA-Arg(CCU), competitive growth, 37 C, YPD
Outline: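 Changes in genotype frequencies gave Darwinian fitness relative to wild type. Frequencies were read by 100-nucleotide paired-end sequencing of gene amplicons before and after pooled Saccharomyces cerevisiae strains, carrying tRNA-Arg(CCU) gene variants at the native locus, were competed in YPD at 37°C for 24 hours in six replicates. A genotype was kept only with ≥ 100 starting reads, and estimates < 0.5 were set to 0.5.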

Variant	yeast fitness
C31A A37C C46U	≤ 0.5
C31A A37C G67A	≤ 0.5
C31A A37G C49U C55U A57G	≤ 0.5
C31A A37U G63A G67C	≤ 0.5
C31A A40C	0.775
C31A A40C C46U C55U G63A	≤ 0.5
C31A A40C C62U	0.532
C31A A40C U47A U64A	≤ 0.5
C31A A40U U53G G56C C62G	≤ 0.5
C31A A42C	0.963
C31A A42C C46G	0.959
C31A A42C C46G G67A	0.625
C31A A42G A43G G68C	0.52
C31A A43C C62U	0.998
C31A A43G	0.897
C31A A43G G50A A57U	0.768
C31A A43G G68A	0.657
C31A A43U	0.94
C31A A45C C62U G63A U64A	0.521
C31A A45G G52A C55A	≤ 0.5
C31A A57G C61U	≤ 0.5
C31A A57G G68A	≤ 0.5
C31A A57U A69U	≤ 0.5
C31A A65C	0.89

Variant	yeast fitness
C31A A65C G67U	≤ 0.5
C31A A65G	0.732
C31A A65U C66A	≤ 0.5
C31A A69C	0.949
C31A A69U	0.856
C31A A70C	0.783
C31A A70G	0.811
C31A A70U	0.927
C31A C33A C55G A57U C66U G67A	≤ 0.5
C31A C33G A36U	0.676
C31A C33G A36U C66U	≤ 0.5
C31A C33G A36U U54C	≤ 0.5
C31A C33G A42C G48A U54A A69C	≤ 0.5
C31A C33G A42C G48A U54A C66A	≤ 0.5
C31A C33U C49U	≤ 0.5
C31A C33U G41C G67C	≤ 0.5
C31A C34A	0.603
C31A C34A A37C	0.6
C31A C34G A42G A45U	≤ 0.5
C31A C34G A43C U47C C61U	≤ 0.5
C31A C34G A45U	0.591
C31A C46A	0.853
C31A C46A A65U	≤ 0.5
C31A C46G	0.852

Variant	yeast fitness
C31A C46U A70C	0.62
C31A C49U C61U	0.663
C31A C55A	0.666
C31A C55A G67A	≤ 0.5
C31A C55U	0.863
C31A C60A	0.629
C31A C61A	≤ 0.5
C31A C61G	0.812
C31A C61G G63A	≤ 0.5
C31A C61G G67C A70G	≤ 0.5
C31A C61G G68C	≤ 0.5
C31A C61U	0.845
C31A C62A A70C	0.548
C31A C62G	0.651
C31A C62G G63A C66G A69G	≤ 0.5
C31A C62G G68C	≤ 0.5
C31A C62U	0.944
C31A C66U	0.788
C31A G38A C46U	≤ 0.5
C31A G38C	0.749
C31A G39A	0.777
C31A G39A A43C U53A C66A	≤ 0.5
C31A G39A C46U	≤ 0.5
C31A G44A	0.792

Variant	yeast fitness
C31A G44A A57C C62A G68C	0.559
C31A G44A A57C G68C	0.753
C31A G44C A65G	0.553
C31A G48A	0.764
C31A G48A A69C	0.678
C31A G48C	0.661
C31A G48C U54C C61A A70G	≤ 0.5
C31A G50A	0.791
C31A G50C A70G	≤ 0.5
C31A G51C C60U G67A	≤ 0.5
C31A G52C	≤ 0.5
C31A G52C A57G	≤ 0.5
C31A G56A	0.805
C31A G56C A57G C62U	≤ 0.5
C31A G58C	0.894
C31A G63A	0.676
C31A G63C	0.62
C31A G63C G68U	≤ 0.5
C31A G67A	0.754
C31A G68A	0.694
C31A G68C	0.648
C31A U32C	0.766
C31A U35A A36U U47C C55U	0.518
C31A U47C	0.767

Variant	yeast fitness
C31A U47C A69U	≤ 0.5
C31A U47C G67A	0.544
C31A U53C	0.571
C31A U59C	0.767
C31G	0.939
C31G A36C	0.555
C31G A36C A42G G52A	≤ 0.5
C31G A36C C46G G51C	0.597
C31G A36C C49U U54G A65U	≤ 0.5
C31G A36C C62G	≤ 0.5
C31G A36G	0.783
C31G A36G A69C	0.622
C31G A36U C46U A65C	0.74
C31G A36U G41A A45C	≤ 0.5
C31G A37C A57U	≤ 0.5
C31G A37C G50A A65C	≤ 0.5
C31G A37G	0.79
C31G A37G C62U G63C	0.54
C31G A37G U54A	0.681
C31G A37U A42U	0.56
C31G A37U C55G A57C	0.541
C31G A37U G48C	0.528
C31G A37U G56C	≤ 0.5
C31G A40C	0.718

Variant	yeast fitness
C31G A40G A45C U53A A70U	≤ 0.5
C31G A40G C46A C55G	0.578
C31G A40G C46A U54C C55G	≤ 0.5
C31G A40U	0.998
C31G A40U A45C	0.533
C31G A40U A45U C62A	0.591
C31G A42G A65U G67C	≤ 0.5
C31G A42G C49G	≤ 0.5
C31G A42G U47G	0.573
C31G A42U	0.983
C31G A42U C66U	0.767
C31G A42U G58C	0.538
C31G A43C A70U	0.637
C31G A43G C49U G68A A69C	≤ 0.5
C31G A43G G51A	0.593
C31G A43U	0.984
C31G A43U C46G	0.586
C31G A43U U47A	0.605
C31G A45C	0.864
C31G A45C C49A A70G	≤ 0.5
C31G A45C C60A G63A	≤ 0.5
C31G A45G A65G	0.628
C31G A45G C60G	≤ 0.5
C31G A45U	0.987

Variant	yeast fitness
C31G A45U C55U C62U	0.564
C31G A45U C62U	0.876
C31G A57C	0.617
C31G A57C C61U	≤ 0.5
C31G A57G	0.771
C31G A57U	0.726
C31G A65C C66U	≤ 0.5
C31G A65U	0.799
C31G A65U A70G	0.589
C31G A65U G67C	0.567
C31G A69G	1.02
C31G A70G	0.914
C31G C33A	0.678
C31G C33A C49U U54G A65U	0.597
C31G C33A C66A	0.734
C31G C33A G48C	≤ 0.5
C31G C33G A70U	≤ 0.5
C31G C33G C34U G68A	0.603
C31G C33G C49U C60G C66A	≤ 0.5
C31G C33G G39C	0.508
C31G C33U A37C A65U	0.538
C31G C33U A37C A70U	≤ 0.5
C31G C33U A42C C66G	≤ 0.5
